Experiment [1] has as its target T1, 5-hydroxytryptamine receptor 1A (Homo sapiens) (UniProt P08908).
T1 sequence (whole entry): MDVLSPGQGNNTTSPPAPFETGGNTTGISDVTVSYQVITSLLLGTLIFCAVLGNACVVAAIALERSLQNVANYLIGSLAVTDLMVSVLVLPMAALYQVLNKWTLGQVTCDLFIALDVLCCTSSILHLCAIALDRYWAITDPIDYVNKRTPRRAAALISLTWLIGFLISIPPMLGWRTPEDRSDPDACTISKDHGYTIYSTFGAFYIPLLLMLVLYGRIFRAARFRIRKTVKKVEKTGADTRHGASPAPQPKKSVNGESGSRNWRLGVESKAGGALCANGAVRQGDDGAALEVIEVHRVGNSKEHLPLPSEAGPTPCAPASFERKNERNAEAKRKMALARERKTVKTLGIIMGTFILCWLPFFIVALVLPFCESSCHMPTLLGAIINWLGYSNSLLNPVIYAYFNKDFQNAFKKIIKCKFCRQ
Nature of the experiment: Agonist activity at human 5HT1A receptor expressed in human HeLa cells assessed as inhibition of forskolin-stimulated cAMP production pretreated 20 mins before forskolin challenge measured after 2 hrs by RIA relative to control. The format is functional, cell-based. (Changes in cAMP serve as a functional read-out for many G protein-coupled receptors.)

For experiment [2], the target named is 5-hydroxytryptamine receptor 4 (Rattus norvegicus, UniProt Q62758). Put plainly: Displacement of [3H]GR113808 from 5HT4 receptor in Sprague-Dawley albinus rat striatal membranes after 30 mins by scintillation counting. The format is cell membranes, Membrane. For orientation: In a radioligand displacement assay an active substance lowers the binding of a labelled ligand.

In experiment [3] the target is 5-hydroxytryptamine receptor 7 (Rattus norvegicus, UniProt P32305). Nature of the experiment: Displacement of [3H]-5-CT from 5HT7 receptor in Sprague-Dawley albinus rat hyphalamic membranes after 120 mins. The format is cell membranes, Membrane.
Experiment [4] in a line: Neuroprotective activity in Wistar rat hippocampi primary neuronal cells assessed as protection against serum-deprivation induced cell death at 10 uM after 24 hrs by MTT assay. The format is functional, Hippocampus, Primary neuron. The method, boiled down: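 Mixed neuron-glia cultures from E18 Wistar rat hippocampi (Neurobasal plus 10% FCS), used at 11 days in vitro. Medium replaced by saline to withdraw serum; cells held 24 h with compound. Cell survival measured by MTT reduction, expressed as % protection.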
Background: Formazan colour is commonly taken as a measure of viable cells.

The target in another experiment is D(2) dopamine receptor (Rattus norvegicus, UniProt P61169). Put plainly: Displacement of [3H]spiperone from dopamine D2 receptor in Sprague-Dawley albinus rat striatal membranes after 15 mins. The format is cell membranes, Membrane.
The target of experiment [5] is 5-hydroxytryptamine receptor 2A (Rattus norvegicus, UniProt P14842). Nature of the experiment: Displacement of [3H]ketanserin from 5HT2A receptor in Sprague-Dawley albinus rat frontal cortex membranes after 15 mins. The format is cell membranes, Membrane. The procedure, abridged:
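Rat frontal cortex membranes (male Sprague–Dawley, 180–200 g). Nonspecific binding was set with 1 μM cinanserin.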

Experiment [6] deals with T2, Adrenergic receptor alpha-1 (Rattus norvegicus, UniProt P15823+P23944+P43140).
T2 sequence (P15823 whole entry): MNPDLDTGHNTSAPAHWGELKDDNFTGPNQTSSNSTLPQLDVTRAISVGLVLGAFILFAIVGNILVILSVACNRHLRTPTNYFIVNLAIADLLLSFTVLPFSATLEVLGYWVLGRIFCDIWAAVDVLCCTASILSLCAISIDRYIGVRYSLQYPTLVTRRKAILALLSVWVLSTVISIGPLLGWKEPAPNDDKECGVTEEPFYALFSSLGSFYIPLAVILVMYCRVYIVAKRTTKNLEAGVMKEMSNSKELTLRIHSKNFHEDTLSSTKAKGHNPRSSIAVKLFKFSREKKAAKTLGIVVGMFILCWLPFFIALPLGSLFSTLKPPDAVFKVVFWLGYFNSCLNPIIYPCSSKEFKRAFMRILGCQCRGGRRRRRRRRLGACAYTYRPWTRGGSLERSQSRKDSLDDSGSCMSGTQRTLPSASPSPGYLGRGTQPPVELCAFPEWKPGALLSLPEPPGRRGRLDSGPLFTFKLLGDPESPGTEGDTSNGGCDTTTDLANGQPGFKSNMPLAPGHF
T2 sequence (P23944 whole entry): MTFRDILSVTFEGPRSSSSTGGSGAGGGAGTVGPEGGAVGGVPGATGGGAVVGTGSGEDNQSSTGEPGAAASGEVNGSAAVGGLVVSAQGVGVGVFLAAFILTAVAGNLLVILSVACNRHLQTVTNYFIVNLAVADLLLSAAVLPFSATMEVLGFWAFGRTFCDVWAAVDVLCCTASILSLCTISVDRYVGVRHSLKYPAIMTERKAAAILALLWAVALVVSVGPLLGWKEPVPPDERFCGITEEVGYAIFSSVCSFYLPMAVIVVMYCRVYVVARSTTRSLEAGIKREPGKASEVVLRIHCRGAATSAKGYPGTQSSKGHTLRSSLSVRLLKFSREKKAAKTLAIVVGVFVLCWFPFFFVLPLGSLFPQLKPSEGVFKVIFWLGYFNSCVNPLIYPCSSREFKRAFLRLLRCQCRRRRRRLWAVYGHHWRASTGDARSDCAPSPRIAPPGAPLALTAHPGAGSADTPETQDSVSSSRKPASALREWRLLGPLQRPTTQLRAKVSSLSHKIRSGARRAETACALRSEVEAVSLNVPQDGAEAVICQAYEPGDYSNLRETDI
T2 sequence (P43140 whole entry): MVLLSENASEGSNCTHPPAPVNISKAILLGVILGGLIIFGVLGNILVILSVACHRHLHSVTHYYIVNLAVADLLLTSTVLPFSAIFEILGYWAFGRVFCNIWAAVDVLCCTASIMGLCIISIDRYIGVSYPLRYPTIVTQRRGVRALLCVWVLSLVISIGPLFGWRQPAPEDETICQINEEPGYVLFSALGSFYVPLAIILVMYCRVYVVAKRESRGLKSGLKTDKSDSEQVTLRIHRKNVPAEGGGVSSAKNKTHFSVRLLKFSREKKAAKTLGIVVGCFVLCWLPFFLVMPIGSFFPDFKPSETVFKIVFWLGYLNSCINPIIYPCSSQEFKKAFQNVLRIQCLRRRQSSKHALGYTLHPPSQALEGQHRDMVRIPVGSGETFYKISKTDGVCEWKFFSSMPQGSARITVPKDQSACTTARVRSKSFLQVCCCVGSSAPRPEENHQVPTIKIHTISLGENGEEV
Nature of the experiment: Displacement of [3H]prazosin from alpha1 adrenoceptor in Sprague-Dawley albinus rat cerebral cortex membranes after 30 mins. The format is cell membranes, Membrane. The procedure, abridged: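 Rat cerebral cortex membranes (about 250 μg protein; male Sprague–Dawley, 180–200 g) in 50 mM Tris-HCl with 10 mM MgCl2, pH 7.4. Incubation was 30 min at 25 °C with 0.2 nM [3H]prazosin and six competitor concentrations. Nonspecific binding was set with 10 μM phentolamine.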

Where only a bound is given, the exact number is not on record here.

5-hydroxytryptamine receptor 4, sequence (Q62758 whole entry): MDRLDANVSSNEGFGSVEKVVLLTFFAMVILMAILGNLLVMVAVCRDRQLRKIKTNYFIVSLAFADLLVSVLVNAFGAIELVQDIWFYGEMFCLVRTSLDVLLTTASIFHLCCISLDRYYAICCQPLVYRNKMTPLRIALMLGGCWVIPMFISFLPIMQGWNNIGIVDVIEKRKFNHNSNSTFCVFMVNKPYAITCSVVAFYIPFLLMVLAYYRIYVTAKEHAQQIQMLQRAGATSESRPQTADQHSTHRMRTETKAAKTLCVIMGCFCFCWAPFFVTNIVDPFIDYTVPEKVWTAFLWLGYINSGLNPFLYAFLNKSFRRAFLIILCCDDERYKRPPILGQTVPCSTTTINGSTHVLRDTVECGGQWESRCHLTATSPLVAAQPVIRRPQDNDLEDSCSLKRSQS
5-hydroxytryptamine receptor 7, sequence (P32305 whole entry): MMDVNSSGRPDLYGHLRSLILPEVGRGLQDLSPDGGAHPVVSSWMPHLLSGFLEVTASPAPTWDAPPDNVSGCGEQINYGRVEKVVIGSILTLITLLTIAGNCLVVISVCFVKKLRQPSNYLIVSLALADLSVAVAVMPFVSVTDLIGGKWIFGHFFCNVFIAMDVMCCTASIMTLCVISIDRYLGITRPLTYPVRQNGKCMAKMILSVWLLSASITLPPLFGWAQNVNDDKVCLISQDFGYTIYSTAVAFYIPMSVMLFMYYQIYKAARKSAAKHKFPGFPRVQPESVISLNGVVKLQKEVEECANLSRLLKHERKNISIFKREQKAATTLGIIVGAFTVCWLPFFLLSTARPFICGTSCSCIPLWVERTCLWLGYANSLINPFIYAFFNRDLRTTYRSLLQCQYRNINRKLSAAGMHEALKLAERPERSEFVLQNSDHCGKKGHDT
5-hydroxytryptamine receptor 2A, sequence (P14842 whole entry): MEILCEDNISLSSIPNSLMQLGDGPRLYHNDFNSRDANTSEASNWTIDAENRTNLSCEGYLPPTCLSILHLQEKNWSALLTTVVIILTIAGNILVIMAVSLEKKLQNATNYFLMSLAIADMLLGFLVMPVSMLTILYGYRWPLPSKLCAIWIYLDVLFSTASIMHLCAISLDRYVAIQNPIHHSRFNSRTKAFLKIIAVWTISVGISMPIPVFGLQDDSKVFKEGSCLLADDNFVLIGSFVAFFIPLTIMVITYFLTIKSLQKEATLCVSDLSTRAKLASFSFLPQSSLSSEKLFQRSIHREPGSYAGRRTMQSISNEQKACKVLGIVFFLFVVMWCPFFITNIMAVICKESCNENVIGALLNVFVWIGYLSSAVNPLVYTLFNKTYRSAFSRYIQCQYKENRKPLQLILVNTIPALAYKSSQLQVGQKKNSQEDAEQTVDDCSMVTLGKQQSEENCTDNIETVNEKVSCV
D(2) dopamine receptor, sequence (P61169 whole entry): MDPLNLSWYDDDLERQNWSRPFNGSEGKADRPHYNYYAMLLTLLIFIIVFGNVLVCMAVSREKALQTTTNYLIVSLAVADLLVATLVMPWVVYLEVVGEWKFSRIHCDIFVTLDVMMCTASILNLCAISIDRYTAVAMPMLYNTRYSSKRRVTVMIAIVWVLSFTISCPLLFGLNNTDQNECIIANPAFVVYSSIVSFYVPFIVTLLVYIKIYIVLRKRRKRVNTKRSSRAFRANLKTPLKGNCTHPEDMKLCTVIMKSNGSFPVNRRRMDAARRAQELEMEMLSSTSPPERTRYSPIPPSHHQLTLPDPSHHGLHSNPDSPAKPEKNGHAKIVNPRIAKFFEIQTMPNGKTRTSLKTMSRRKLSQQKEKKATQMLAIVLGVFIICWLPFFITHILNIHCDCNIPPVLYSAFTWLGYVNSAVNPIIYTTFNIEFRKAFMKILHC

In general, Emax refers to the maximal effect, on the per cent scale that the assay sets. In general, Ki refers to a dissociation constant, usually derived from enzyme kinetics or from competition with a known ligand. Low readings indicate higher affinity, high ones lower affinity. With `Cl.O=C1C2CCCN2C(=O)CN1CCCCNCC1CCc2ccccc2O1` (configuration not stated), the Emax in experiment [1] is 87.6%. For the same compound, the Ki is over 1000 nM in experiment [2]; 418 nM in experiment [3]; over 1000 nM at D(2) dopamine receptor; over 1000 nM in experiment [5]; 107 nM in experiment [6]. Also, the Activity in experiment [4] is 13%.

Source of the values: ChEMBL document CHEMBL1926607 (J Med Chem, 2011).
